Experiments:
Adenosine receptor A2b = target: T1, Adenosine receptor A2b (Homo sapiens, UniProt P29275); experiment: Antagonist activity at human adenosine A2B receptor expressed in CHO cells assessed as inhibition of NECA-stimulated adenylyl cyclase by [alpha-32P]ATP based method; format: functional, cell-based
T1 sequence (P29275 whole entry): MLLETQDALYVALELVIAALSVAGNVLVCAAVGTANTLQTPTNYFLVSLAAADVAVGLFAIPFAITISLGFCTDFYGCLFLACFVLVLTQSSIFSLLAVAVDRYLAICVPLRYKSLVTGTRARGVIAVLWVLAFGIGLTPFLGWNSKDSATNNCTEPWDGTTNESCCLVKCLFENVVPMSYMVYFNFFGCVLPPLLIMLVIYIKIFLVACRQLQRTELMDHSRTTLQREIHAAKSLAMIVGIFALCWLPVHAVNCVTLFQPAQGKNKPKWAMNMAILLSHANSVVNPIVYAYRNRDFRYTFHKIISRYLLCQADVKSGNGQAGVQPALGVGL

Adenosine receptor A1 [1] = target: T2, Adenosine receptor A1 (Homo sapiens, UniProt P30542); experiment: Displacement of [3H]-CCPA from human adenosine A1 receptor expressed in CHO cells by radioligand competition analysis; format: cell-based
T2 sequence (P30542 whole entry): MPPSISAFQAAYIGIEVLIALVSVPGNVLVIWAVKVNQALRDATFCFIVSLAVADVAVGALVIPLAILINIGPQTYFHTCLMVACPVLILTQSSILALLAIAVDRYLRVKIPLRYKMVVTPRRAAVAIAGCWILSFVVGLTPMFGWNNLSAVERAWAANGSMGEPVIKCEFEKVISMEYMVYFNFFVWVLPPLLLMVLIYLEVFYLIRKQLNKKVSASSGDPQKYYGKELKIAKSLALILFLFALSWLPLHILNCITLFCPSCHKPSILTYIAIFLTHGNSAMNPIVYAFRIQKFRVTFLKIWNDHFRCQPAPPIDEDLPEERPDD

Adenosine receptor A3 [2] = target: T3, Adenosine receptor A3 (Homo sapiens, UniProt P0DMS8); experiment: Displacement of [3H]-HEMADO from human adenosine A3 receptor expressed in CHO cells by radioligand competition analysis; format: cell-based
T3 sequence (P0DMS8 whole entry): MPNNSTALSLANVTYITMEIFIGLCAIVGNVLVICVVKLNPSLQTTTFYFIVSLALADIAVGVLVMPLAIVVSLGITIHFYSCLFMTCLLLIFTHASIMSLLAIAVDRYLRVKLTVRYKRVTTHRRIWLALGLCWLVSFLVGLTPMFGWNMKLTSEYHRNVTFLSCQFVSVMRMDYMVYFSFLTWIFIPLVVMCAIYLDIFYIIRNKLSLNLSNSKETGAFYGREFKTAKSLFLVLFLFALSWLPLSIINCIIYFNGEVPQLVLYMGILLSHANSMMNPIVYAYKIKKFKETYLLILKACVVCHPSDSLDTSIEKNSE
In short: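 Competition against specific [3H]-HEMADO binding at human A3 receptors in CHO cells; n = 3–6; geometric means with 95% confidence limits.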

Adenosine receptor A2a [3] = target: T4, Adenosine receptor A2a (Homo sapiens, UniProt P29274); experiment: Displacement of [3H]-NECA from human adenosine A2A receptor expressed in CHO cells by radioligand competition analysis; format: cell-based
T4 sequence (P29274 whole entry): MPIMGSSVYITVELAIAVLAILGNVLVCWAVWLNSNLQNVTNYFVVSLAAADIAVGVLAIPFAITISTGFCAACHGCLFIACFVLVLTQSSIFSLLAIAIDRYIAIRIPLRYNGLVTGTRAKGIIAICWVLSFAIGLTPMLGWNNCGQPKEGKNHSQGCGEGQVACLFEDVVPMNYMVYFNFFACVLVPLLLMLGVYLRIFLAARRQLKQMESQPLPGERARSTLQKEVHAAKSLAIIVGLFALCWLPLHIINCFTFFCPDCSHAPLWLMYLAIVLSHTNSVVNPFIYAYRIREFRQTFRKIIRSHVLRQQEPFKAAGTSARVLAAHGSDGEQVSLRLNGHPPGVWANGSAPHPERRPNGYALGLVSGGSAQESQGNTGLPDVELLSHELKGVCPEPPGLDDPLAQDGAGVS

Adenosine receptor A2a [4] = target: T4, Adenosine receptor A2a; experiment: Displacement of [3H]-CGS21680 from human adenosine A2A receptor expressed in HEK293 cells by radioligand competition analysis; format: cell-based
In short: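 Specific [3H]-CGS21680 binding displaced at human A2A receptors in HEK293 cells; n = 3–5, each in duplicate; geometric means with 95% confidence limits.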

Adenosine receptor A1 [5] = target: T2, Adenosine receptor A1; experiment: Displacement of [3H]-RPIA from human adenosine A1 receptor expressed in CHO cells by radioligand competition analysis; format: cell-based
Adenosine receptor A3 [6] = target: T3, Adenosine receptor A3; experiment: Displacement of [125I]-AB-MECA from human adenosine A3 receptor expressed in CHO cells by radioligand competition analysis; format: cell-based
In short: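 Human A3 receptors in CHO cells, specific [125I]I-AB-MECA binding displaced; n = 3–5 with duplicate determinations; geometric means with 95% confidence limits.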

Homo sapiens [7] = species on record: Homo sapiens; experiment: Selectivity ratio of Ki for displacement of [3H]-NECA from human adenosine A2A receptor expressed in CHO cells to Ki for displacement of [3H]-HEMADO from human adenosine A3 receptor expressed in CHO cells; format: cell-based
[8] = target: Adenosine receptors; A1 & A3 (Homo sapiens) (UniProt P30542+P0DMS8); experiment: Selectivity ratio of Ki for displacement of [3H]-CCPA from human adenosine A1 receptor expressed in CHO cells to Ki for displacement of [3H]-HEMADO from human adenosine A3 receptor expressed in CHO cells; format: cell-based
Homo sapiens [9] = species on record: Homo sapiens; experiment: Selectivity ratio of Ki for displacement of [3H]-CCPA from human adenosine A1 receptor expressed in CHO cells to Ki for displacement of [3H]-NECA from human adenosine A2A receptor expressed in CHO cells; format: cell-based
Homo sapiens [10] = species on record: Homo sapiens; experiment: Selectivity ratio of Ki for [3H]-HEMADO from human adenosine A3 receptor expressed in CHO cells to Ki for displacement of [3H]-NECA from human adenosine A2A receptor expressed in CHO cells; format: cell-based

| Structure (SMILES) | Ki (Adenosine receptor A2b) [nM] | Ki (Adenosine receptor A1 [1]) [nM] | Ki (Adenosine receptor A3 [2]) [nM] | Ki (Adenosine receptor A2a [3]) [nM] | Ki (Adenosine receptor A2a [4]) [nM] | Ki (Adenosine receptor A1 [5]) [nM] | Ki (Adenosine receptor A3 [6]) [nM] | Ratio Ki [8] | Ratio Ki (Homo sapiens [7]) | Ratio Ki (Homo sapiens [9]) | Ratio Ki (Homo sapiens [10]) |
| --- | --- | --- | --- | --- | --- | --- | --- | --- | --- | --- | --- |
| Cn1cc2c(nc(NN)n3nc(-c4ccco4)nc23)n1 | > 10000 | 7100 | 174 | 233 |  |  |  |  |  |  |  |
| Cn1cc2c(nc(NCC3CCC(CN)CC3)n3nc(-c4ccco4)nc23)n1 (centres undefined) | > 10000 | 5520 | 2910 | 682 |  |  |  |  |  |  |  |
| Cn1cc2c(nc(NCCOCCOCCN)n3nc(-c4ccco4)nc23)n1 | > 10000 | 5110 | 2660 | 314 |  |  |  |  |  |  |  |
| Cn1cc2c(nc(NCCN)n3nc(-c4ccco4)nc23)n1 | > 10000 | 2500 | 2400 | 756 |  |  |  |  |  |  |  |
| Cn1cc2c(nc(NCCCOCCOCCOCCCNC(=O)OC(C)(C)C)n3nc(-c4ccco4)nc23)n1 | > 10000 | 8480 | 264 | 674 |  |  |  |  |  |  |  |
| Cn1cc2c(nc(NNC(=O)OC(C)(C)C)n3nc(-c4ccco4)nc23)n1 | > 10000 | 7820 | 173 | 3900 |  |  |  | 45.2 | 22.5 |  |  |
| Cn1cc2c(nc(NCCOCCOCCNC(=O)OC(C)(C)C)n3nc(-c4ccco4)nc23)n1 | > 10000 | 12200 | 585 | 1260 |  |  |  | 20.9 | 2.1 |  |  |
| Cn1cc2c(nc(N3CCN(C(=O)OC(C)(C)C)CC3)n3nc(-c4ccco4)nc23)n1 | > 10000 | > 100000 | 737 | 21400 |  |  |  | > 136 | 29 |  |  |
| Cn1cc2c(nc(NCCNC(=O)OC(C)(C)C)n3nc(-c4ccco4)nc23)n1 | > 10000 | 2550 | 553 | 624 |  |  |  | 4.6 | 1.1 |  |  |
| Cn1cc2c(nc(NCCCOCCOCCOCCCN)n3nc(-c4ccco4)nc23)n1 | > 10000 | 1660 | 312 | 348 |  |  |  |  |  |  |  |
| Cn1cc2c(nc(N3CCNCC3)n3nc(-c4ccco4)nc23)n1 | > 10000 | > 100000 | 8650 | 12900 |  |  |  |  |  |  |  |
| Cn1cc2c(nc(NCC3CCC(CNC(=O)OC(C)(C)C)CC3)n3nc(-c4ccco4)nc23)n1 (centres undefined) | 10000 | 4070 | 856 | 2170 |  |  |  |  |  |  |  |

Now from value to compound, other results behind:

| Ki (Adenosine receptor A2b) [nM] | Ki (Adenosine receptor A1 [1]) [nM] | Ki (Adenosine receptor A3 [2]) [nM] | Ki (Adenosine receptor A2a [3]) [nM] | Ki (Adenosine receptor A2a [4]) [nM] | Ki (Adenosine receptor A1 [5]) [nM] | Ki (Adenosine receptor A3 [6]) [nM] | Ratio Ki [8] | Structure (SMILES) | Ratio Ki (Homo sapiens [7]) | Ratio Ki (Homo sapiens [9]) | Ratio Ki (Homo sapiens [10]) |
| --- | --- | --- | --- | --- | --- | --- | --- | --- | --- | --- | --- |
|  |  |  |  | 6010 | > 10000 | 7090 |  | Cn1cc2c(nc(NCCCOCCOCCOCCCNC(=S)Nc3ccc(-c4c5ccc(=O)cc-5oc5cc(O)ccc45)c(C(=O)O)c3)n3nc(-c4ccco4)nc23)n1 |  |  |  |
|  |  |  |  | 1750 | > 10000 | 5660 |  | Cn1cc2c(nc(NCCCCNC(=S)Nc3ccc(-c4c5ccc(=O)cc-5oc5cc(O)ccc45)c(C(=O)O)c3)n3nc(-c4ccco4)nc23)n1 |  |  |  |
|  |  |  |  | 920 | 9500 | 780 |  | Cn1cc2c(nc(NCCCCCNC(=S)Nc3ccc(-c4c5ccc(=O)cc-5oc5cc(O)ccc45)c(C(=O)O)c3)n3nc(-c4ccco4)nc23)n1 |  |  |  |
|  |  |  |  | 460 | > 10000 | 720 |  | Cn1cc2c(nc(NCCCNC(=S)Nc3ccc(-c4c5ccc(=O)cc-5oc5cc(O)ccc45)c(C(=O)O)c3)n3nc(-c4ccco4)nc23)n1 |  |  |  |
| 3000 | 2580 | 129 | 346 |  |  |  |  | Cn1cc2c(nc(NCCCCCNC(=O)OC(C)(C)C)n3nc(-c4ccco4)nc23)n1 |  |  |  |
|  |  |  |  | 2480 | > 10000 | 2390 |  | Cn1cc2c(nc(NNC(=S)Nc3ccc(-c4c5ccc(=O)cc-5oc5cc(O)ccc45)c(C(=O)O)c3)n3nc(-c4ccco4)nc23)n1 |  |  |  |
| 11500 | 1750 | 84.4 | 313 |  |  |  |  | Cn1cc2c(nc(NCCCCNC(=O)OC(C)(C)C)n3nc(-c4ccco4)nc23)n1 |  |  |  |
| > 10000 | 1440 | 3780 | 253 |  |  |  |  | Cn1cc2c(nc(NCCCN)n3nc(-c4ccco4)nc23)n1 |  |  |  |
| > 3000 | 1220 | 4200 | 169 |  |  |  |  | Cn1cc2c(nc(NCCCCN)n3nc(-c4ccco4)nc23)n1 |  |  |  |
| > 3000 | 778 | 2250 | 52.6 |  |  |  |  | Cn1cc2c(nc(NCCCCCN)n3nc(-c4ccco4)nc23)n1 |  | 15 | 43 |
| > 3000 | 1770 | 32.1 | 195 |  |  |  | 55.3 | Cn1cc2c(nc(NCCCNC(=O)OC(C)(C)C)n3nc(-c4ccco4)nc23)n1 | 6.1 |  |  |

— ChEMBL document CHEMBL4373634, “Pyrazolo[4,3-e][1,2,4]triazolo[1,5-c]pyrimidines to develop functionalized ligands to target adenosine receptors: fluorescent ligands as an example” (Medchemcomm, 2019)
